Measurements reported in ChEMBL document CHEMBL4138188, “Eurycomalactone Inhibits Expression of Endothelial Adhesion Molecules at a Post-Transcriptional Level” (J Nat Prod, 2017).
The source made the active and inactive calls. The rule behind the calls is not given here.

Tests used:
[1] = species: Homo sapiens; assay: Reduction in p53 level in HUVECtert at 2 uM after 8 hrs by Western blot analysis; format: functional
[2] = species: Homo sapiens; assay: Inhibition of de novo protein synthesis in HUVECtert at 2 to 5 uM after 30 mins by Click-iT OPP/Alexa fluor 488 picolyl azide reagent based confocal fluorescence microscopy; format: functional
Outline: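 Cells on gelatin coverslips (24 h) exposed 30 min to agent (2 or 5 μM; cycloheximide 1, 3.5, 35 μM) or 0.1% DMSO, then 20 μM OPP for 30 min; formaldehyde fixation, Triton permeabilisation, Alexa 488 picolyl azide click reaction 30 min, nuclear counterstain; confocal imaging at 10×, constant gain and exposure.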

CC1=CC(=O)[C@@H](O)[C@@]2(C)[C@H]1CC(=O)[C@@]1(C)[C@H]3C(=O)O[C@H]([C@@H]3C)[C@H](O)[C@@H]12 [EURYCOMALACTONE]
Activity [1]: inactive
inhibition [2]: Active
